Data on 14 compounds can be found in PubChem BioAssay.

The structures appear in SMILES notation. Active and inactive are the calls of the source.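 Rule for the calls, unless noted: active = visually confirmed hit in the image check and inhibition above 20%; inconclusive = visually confirmed hit but inhibition not above 20%; inactive = no visual hit in the image check.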

Experiment [1] is described as follows: inhibitors of TNFa-induced NFkB p65 translocation, primary screen, imaging, HUVEC, MLSMR starter and 10KST1 sets (AID 438;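 active = inhibition above 20% together with a positive visual image hit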;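 note: compound added about 3h40 before a 20 min TNFalpha stimulation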;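 for inhibition: signal is the nuclear over cytoplasmic p65 intensity ratio per well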). Particulars: HUVEC TNFa-induced p65 nuclear translocation; cell count: measured here: nuclei count (cytotoxicity indicator), at 2.08 µM; inhibition: at 2 µM, stronger effect = higher value, 0% TNFa-plus-vehicle, 100% no-TNFa wells.
Experiment [2] can be described thus: inhibitors of mutant huntingtin aggregation, primary screen, imaging, exon1htt(103Q)mCFP cells, high-content imaging (AID 483;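 active = visual image review flags a hit and inhibition of aggregation exceeds 20%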;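 note: compound exposure lasted 3 days before fixation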;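 for nuclei count: percent of the per-plate median nuclei count of sample wells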). Particulars: exon1htt(103Q)mCFP cell line, aggregate imaging, at 2 µM; inhibition of aggregation: stronger effect = higher value; nuclei count: measured here: cell count, toxicity.
Experiment [3] is described as follows: inhibitors of E-selectin induction by TNFa, primary screen, imaging, HUVEC, immunofluorescence, MLSMR starter and 10KST1 sets (AID 487).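 For inhibition: signal is fraction of cell area covered by stained E-selectin grains.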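 For nuclei count: 100% = median nuclei count of all wells on the same plate.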 The settings on record: HUVEC TNFalpha-induced E-selectin immunofluorescence imaging, at 2 µM; inhibition: stronger effect = higher value; nuclei count: measured here: cell number, toxicity.
The target of experiment [4] is Voltage-gated potassium channel subunit beta-2 (Rattus norvegicus) (UniProt P62483). Description: KvBeta enzyme negative modulators, primary screen, biochemical, NADPH fluorescence (AID 622;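 active = fluorescence slope higher than the sample average by over 3 SD, cut at about -0.22 in these data, passing the limit was not always enough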;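 note: slope of raw intensity against log time taken from 70 to 1610 s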). Particulars: recombinant KvBeta, 4-cyanobenzaldehyde reduction, at 10 µM, stronger effect = higher value.
For experiment [5] the target is unchanged. Kind of experiment: KvBeta positive modulators, primary screen, biochemical, NADPH fluorescence (AID 623;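 active = NADPH fluorescence slope more negative than the mean of all samples by about 3 SD, 99.7% confidence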;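 note: fluorescence intensity change per second fitted from 20 to 320 s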). The settings on record: Recombinant KvBeta, NADPH fluorescence decrease slope, 10 min; at 10 µM; stronger effect = lower value.
The target of experiment [6] is Muscarinic acetylcholine receptor M4 (Homo sapiens) (UniProt P08173). Kind of experiment: compounds altering M4/GIRK thallium flux, either direction, primary screen, M4 allosteric agonist project, cell-based, HEK293 M4/GIRK, BTC-AM (AID 625;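 active = fluorescence slope after compound addition differing from the mean of all tested samples at 99.7% confidence, mostly higher but some lower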;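 note: thallium influx through GIRK channels coupled to M4 in HEK293 cells with BTC-AM dye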). Particulars: at 10 µM, actives lie on both sides. Put shortly:
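Assay system: HEK293 cells with M4 receptor and GIRK channels / Controls: carbachol and DMSO controls / Schedule: 1 h dye loading, 2 min kinetic read / Technique: kinetic fluorescence with BTC-AM dye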

A short description of experiment [7]: inhibitors of Sendai virus-induced IRF3 signaling, primary screen, TLR/RLR signaling modifier project, cell-based, Sendai virus stimulus, luciferase, 10K MLSCN set (AID 602276;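 active = inhibition at or above 50% at 10 µM; inactive = inhibition below 50%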;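 note: firefly luciferase from ISG56 promoter only with Renilla not read in this screen; 0% = Sendai virus plus DMSO and 100% = medium plus DMSO without virus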). Particulars: HEK293 RL24 IRF3 luciferase reporter, at 10 µM, stronger effect = higher value.
Experiment [8] in a line: inhibitors of poly I:C-induced TLR3 signaling, primary screen, cell-based, poly I:C stimulus, luciferase, 10K MLSCN set (AID 602277;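 active = inhibition of the reporter signal at or above 50%; inactive = inhibition below 50%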). Particulars: HEK293-TLR3 RL24 IRF3 luciferase reporter, at 10 µM, stronger effect = higher value. For orientation: In a reporter assay the amount or activity of a reporter protein is the signal.

Sequence of Voltage-gated potassium channel subunit beta-2 (Rattus norvegicus) (P62483 whole entry, looked up): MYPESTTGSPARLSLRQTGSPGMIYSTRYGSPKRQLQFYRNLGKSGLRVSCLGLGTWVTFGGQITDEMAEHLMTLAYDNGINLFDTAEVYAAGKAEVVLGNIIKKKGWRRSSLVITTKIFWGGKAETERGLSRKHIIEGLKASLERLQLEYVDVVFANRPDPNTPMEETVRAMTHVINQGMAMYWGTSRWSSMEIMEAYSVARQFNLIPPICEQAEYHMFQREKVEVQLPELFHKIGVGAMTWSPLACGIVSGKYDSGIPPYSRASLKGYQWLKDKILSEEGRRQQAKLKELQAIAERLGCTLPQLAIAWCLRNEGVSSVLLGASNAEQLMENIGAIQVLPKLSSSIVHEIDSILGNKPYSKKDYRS
Sequence of Muscarinic acetylcholine receptor M4 (Homo sapiens) (P08173 whole entry, looked up): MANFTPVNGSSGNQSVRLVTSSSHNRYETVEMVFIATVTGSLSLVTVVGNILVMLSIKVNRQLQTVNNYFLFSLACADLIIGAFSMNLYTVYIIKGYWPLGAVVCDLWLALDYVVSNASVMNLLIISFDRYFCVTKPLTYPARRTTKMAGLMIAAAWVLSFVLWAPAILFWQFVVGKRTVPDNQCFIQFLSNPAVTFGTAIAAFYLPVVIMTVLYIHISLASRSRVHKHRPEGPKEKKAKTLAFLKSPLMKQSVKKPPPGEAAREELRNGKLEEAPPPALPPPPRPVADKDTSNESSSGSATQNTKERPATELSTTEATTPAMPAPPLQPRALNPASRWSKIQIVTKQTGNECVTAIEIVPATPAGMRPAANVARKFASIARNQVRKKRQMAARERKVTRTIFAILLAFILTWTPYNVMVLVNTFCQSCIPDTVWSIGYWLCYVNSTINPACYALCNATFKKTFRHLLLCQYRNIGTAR

Usually inhibition stands for the relative decrease from the control value, in per cent. `CCN1CCN(CCCNC(=O)c2cn(CCOC)c(=O)c3c2c2ccccc2n3C)CC1`: the cell count in experiment [1] came to 451. For the same compound, the inhibition was -6.3% (inactive) in experiment [1], -2.9% (inactive) in experiment [3], -6.82% (inactive) in experiment [7] and 0.455% (inactive) in experiment [8]. The inhibition of aggregation in experiment [2] was 5.8% (inactive). Moreover, the nuclei count was 103% in experiment [2] and 106% in experiment [3]. Also, the fluorescence slope is -0.569 (inactive) in experiment [4] and 0.00513 (inactive) in experiment [6]. The NADPH fluorescence slope in experiment [5] is -1.9e-06 (inactive).

As for `CCOC(=O)c1[nH]c2ccccc2c1NC(=O)c1ccco1`, the cell count in experiment [1] came out at 671. In addition, the inhibition was -8.6% (inactive) in experiment [1], 52.3% (inactive) in experiment [3], 17.1% (inactive) in experiment [7] and 21.7% (inactive) in experiment [8]. Besides, the inhibition of aggregation in experiment [2] was 4.2% (inactive). Also, the nuclei count in experiment [2] came out at 87.8%; in experiment [3], 102%. For the same compound, the fluorescence slope in experiment [4] is -0.332 (inactive); in experiment [6], 0.00748 (inactive). Moreover, the NADPH fluorescence slope in experiment [5] is -6.5e-05 (inactive).

For `CCOc1ccc(C2/C(=C(/O)c3ccccc3)C(=O)C(=O)N2CCCN(C)C)cc1OC` (centres undefined), in experiment [1], the cell count came to 411. The inhibition was -1.1% (inactive) in experiment [1], -29.6% (inactive) in experiment [3], 19.2% (inactive) in experiment [7] and 15.1% (inactive) in experiment [8]. The inhibition of aggregation in experiment [2] was -13.7% (inactive). The nuclei count in experiment [2] came out at 102%; in experiment [3] it was 92.2%. The fluorescence slope in experiment [4] was -0.446 (inactive); in experiment [6], 0.00491 (inactive). The NADPH fluorescence slope in experiment [5] was -4.1e-05 (inactive).

Consider `Cc1ccc(S(=O)(=O)N[C@@H](C)C(=O)N2CCC(C(=O)N3CCC[C@H]3C(=O)O)CC2)cc1`, for which, in experiment [1], the cell count was found to be 361. Further, the inhibition is 3.6% (inactive) in experiment [1], -59.3% (inactive) in experiment [3], 2.84% (inactive) in experiment [7] and 13% (inactive) in experiment [8]. Besides, in experiment [2], the inhibition of aggregation is -14.8% (inactive). Moreover, the nuclei count in experiment [2] was 102%; in experiment [3], 129%. For the same compound, the fluorescence slope in experiment [4] is -0.406 (inactive); in experiment [6] it was 0.00591 (inactive). Further, the NADPH fluorescence slope in experiment [5] was 7.4e-05 (inactive).

With `CCOC(=O)N1CCC(N(C(=O)Nc2ccc(Cl)c(Cl)c2)C(C)CC)CC1` (centres undefined), in experiment [1], the cell count worked out at 346. For the same compound, the inhibition in experiment [1] is -3.2% (inactive); in experiment [3], -44% (inactive); in experiment [7], 8.19% (inactive); in experiment [8] it was -18.2% (inactive). Further, in experiment [2], the inhibition of aggregation is 4.4% (inactive). The nuclei count came to 120% in experiment [2] and 118% in experiment [3]. The fluorescence slope in experiment [4] was -0.489 (inactive); in experiment [6] it was 0.00507 (inactive). Besides, the NADPH fluorescence slope in experiment [5] was -7.4e-06 (inactive).

For `COCC(=O)Nc1sc2c(c1C(=O)OC)CCC(C)C2` (centres undefined), the cell count in experiment [1] was determined as 421. Further, the inhibition in experiment [1] was 5.5% (inactive); in experiment [3] it was -127% (inactive); in experiment [7], 16.5% (inactive); in experiment [8], -17% (inactive). For the same compound, in experiment [2], the inhibition of aggregation is -7.6% (inactive). Moreover, the nuclei count was determined as 94.2% in experiment [2] and 126% in experiment [3]. Besides, the fluorescence slope in experiment [4] is -0.471 (inactive); in experiment [6] it was 0.00475 (inactive). For the same compound, the NADPH fluorescence slope in experiment [5] was -3.9e-05 (inactive).

As for `CCOC(=O)Cc1nn2c(=O)cc(C)nc2s1`, in experiment [1], the cell count stood at 728. The inhibition in experiment [1] is -22.9% (inactive); in experiment [3], 2.2% (inactive); in experiment [7], 2.1% (inactive); in experiment [8], 11.1% (inactive). In experiment [2], the inhibition of aggregation was 6.2% (inactive). Further, the values for the nuclei count in experiment [2] and in experiment [3] were 118% and 94.9%, respectively. Moreover, the fluorescence slope in experiment [4] is -0.474 (inactive); in experiment [6], 0.00652 (inactive). Further, the NADPH fluorescence slope in experiment [5] is 0.000188 (inactive).

On to `COc1ccc(C(=O)N(Cc2ccco2)C(C(=O)NC2CCCC2)c2ccc(O)cc2)cc1OC` (centres undefined), for which the cell count in experiment [1] turned out to be 653. Further, the inhibition in experiment [1] is -2.4% (inactive); in experiment [3], 14.6% (inactive); in experiment [7], 10.7% (inactive); in experiment [8], 12.6% (inactive). Besides, the inhibition of aggregation in experiment [2] is -3.3% (inactive). Also, the nuclei count in experiment [2] was determined as 104%; in experiment [3], 103%. Besides, the figures for the fluorescence slope in experiment [4] and in experiment [6] were -0.54 (inactive) and 0.00452 (inactive), respectively. Further, the NADPH fluorescence slope in experiment [5] was -4.9e-05 (inactive).

For the compound `COc1cccc(-c2noc(CCC(=O)NC3CCCCC3)n2)c1`, the cell count in experiment [1] is 433. Besides, the inhibition in experiment [1] is -12.7% (inactive); in experiment [3], -39.4% (inactive); in experiment [7], 11% (inactive); in experiment [8] it was 15.2% (inactive). In experiment [2], the inhibition of aggregation is -6.8% (inactive). Besides, the values for the nuclei count in experiment [2] and in experiment [3] were 112% and 108%, respectively. The results for the fluorescence slope in experiment [4] and in experiment [6] were -0.461 (inactive) and 0.00539 (inactive), respectively. Further, the NADPH fluorescence slope in experiment [5] is -4.1e-05 (inactive).

Turning to `Cc1occc1C(=O)Nc1cccc2ccccc12`, the cell count in experiment [1] came to 670. Further, the inhibition in experiment [1] was 5.2% (inactive); in experiment [3] it was -185% (inactive); in experiment [7], -27.7% (inactive); in experiment [8] it was -86.3% (inactive). In addition, the inhibition of aggregation in experiment [2] was 16.6% (inactive). The values for the nuclei count in experiment [2] and in experiment [3] were 97.2% and 100%, respectively. The fluorescence slope in experiment [4] was -0.546 (inactive); in experiment [6], 0.00507 (inactive). Further, the NADPH fluorescence slope in experiment [5] is 7.3e-06 (inactive).

For `CCn1cc(C(=O)N2CCN(C(=O)c3ccco3)CC2)c2cc(OC)c(OC)cc2c1=O`, in experiment [1], the cell count came out at 235. The inhibition in experiment [1] is -2.3% (inactive); in experiment [3] it was -55.5% (inactive); in experiment [7] it was 13.9% (inactive); in experiment [8] it was 15.4% (inactive). Besides, in experiment [2], the inhibition of aggregation is -10% (inactive). The values for the nuclei count in experiment [2] and in experiment [3] were 105% and 121%, respectively. Besides, the fluorescence slope was -0.515 (inactive) in experiment [4] and 0.00709 (inactive) in experiment [6]. The NADPH fluorescence slope in experiment [5] was 8.7e-05 (inactive).

As for `CCOc1cc(C2c3c(n[nH]c3C)C(=O)N2c2ccc(Br)cc2)ccc1O` (centres undefined), in experiment [1], the cell count worked out at 572. Also, the inhibition was -2.3% (inactive) in experiment [1], -89.9% (inactive) in experiment [3], 30.1% (inactive) in experiment [7] and 30% (inactive) in experiment [8]. Moreover, in experiment [2], the inhibition of aggregation is 7.8% (inactive). For the same compound, the figures for the nuclei count in experiment [2] and in experiment [3] were 109% and 110%, respectively. Moreover, the fluorescence slope in experiment [4] was -0.373 (inactive); in experiment [6], 0.00604 (inactive). The NADPH fluorescence slope in experiment [5] was -8.6e-06 (inactive).

On to `CC(=O)Oc1cccc(/C=c2\sc3nc(-c4ccco4)nn3c2=O)c1`, for which, in experiment [1], the cell count stood at 324. In addition, the inhibition in experiment [1] was -0.6% (inactive); in experiment [3], -69.5% (inactive); in experiment [7], 21.5% (inactive); in experiment [8] it was 16.1% (inactive). For the same compound, the inhibition of aggregation in experiment [2] was -30% (inactive). Further, the values for the nuclei count in experiment [2] and in experiment [3] were 103% and 80.7%, respectively. Further, the fluorescence slope is -0.549 (inactive) in experiment [4] and 0.00624 (inactive) in experiment [6]. For the same compound, in experiment [5], the NADPH fluorescence slope was -3e-05 (inactive).

As to `CCOc1ccccc1NC(=O)N1CCCC1C(=O)Nc1nnc(CC)s1` (centres undefined), the cell count in experiment [1] is 599. The inhibition in experiment [1] was -0.7% (inactive); in experiment [3], -86% (inactive); in experiment [7], 1.66% (inactive); in experiment [8] it was 12.7% (inactive). Also, the inhibition of aggregation in experiment [2] is -35.9% (inactive). Moreover, the results for the nuclei count in experiment [2] and in experiment [3] were 63.6% and 98.7%, respectively. Moreover, the fluorescence slope was -0.296 (inactive) in experiment [4] and 0.00525 (inactive) in experiment [6]. For the same compound, the NADPH fluorescence slope in experiment [5] was -3.1e-05 (inactive).
